“And” between values parts separate entries of the source, which are not always exact repeats. Equal values may be shown once. Read-outs that look alike come from different tables or passages of the source.
Columns and labels:
patients with CD = details: cited from earlier work
[1] = Population pharmacokinetic analysis of upadacitinib IR formulation; type: in vivo, human
Outline: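 A population PK model previously built for healthy subjects and RA patients was the starting model. It was fitted to sparse CELEST plasma concentrations: weeks 2–16, validated LC-MS, sampling time relative to last dose recorded. Covariate effects were judged by differences in Cave between covariate groups. Dose was tested as a covariate on model parameters to assess dose proportionality.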

[2] = type: in vivo, human; details: for Cmax: human, plasma, oral
Outline: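 Patients with Crohn's disease took oral IR tablets at 3, 6, 12 or 24 mg b.i.d. or 24 mg q.d. for a 16-week induction. Sparse plasma samples were taken at weeks 2, 4, 8, 12 and 16, with time from last dose recorded, and assayed by validated LC-MS. Steady-state Cmax and Cmin came from empirical Bayesian individual estimates. Cave = Dose/(CL/F × dosing interval). Values are median (5th–95th percentiles).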

[3] = type: in vivo, human; details: healthy subjects, ER formulation study
Outline: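 ER absorption parameters were estimated from phase I data in healthy volunteers given the extended-release formulation. They were then incorporated into the exposure–response models to simulate ER q.d. regimens.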

[4] = tested on: subjects with moderate‐to‐severe active Crohn's disease; assay: Regression; type: in vivo, human; details: Cave as exposure metric; week 12/16
Outline: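 SES-CD came from centrally read ileocolonoscopy at screening and at a randomly assigned week 12 or 16, with the two weeks pooled. End points were endoscopic response 25% and 50% and endoscopic remission, with nonresponder imputation. Regression Emax models related them to individual steady-state Cave over the dosing interval. The study used placebo and 3–24 mg b.i.d. or 24 mg q.d. IR oral dosing.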

[5] = cited from earlier work
[6] = 3 mg b.i.d. IR, steady-state, CD patients, CELEST
[7] = 6 mg b.i.d. IR, steady-state, CD patients, CELEST
[8] = 12 mg b.i.d. IR, steady-state, CD patients, CELEST
[9] = 24 mg b.i.d. IR, steady-state, CD patients, CELEST
[10] = 24 mg q.d. IR, steady-state, CD patients, CELEST

## C[C@@H]1CCN(C(=O)CC#N)C[C@@H]1N(C)c1ncnc2[nH]ccc12 [tofacitinib]
Patients with CD; two phase II studies
  efficacy in patients with CD: did not demonstrate efficacy

## O=C(Nc1nc2cccc(-c3ccc(CN4CCS(=O)(=O)CC4)cc3)n2n1)C1CC1 [Filgotinib]
Patients with CD
  efficacy in CD: has shown efficacy

## CC[C@@H]1CN(C(=O)NCC(F)(F)F)C[C@@H]1c1cnc2cnc3[nH]ccc3n12 [Upadacitinib]
[1]; 3–24 mg b.i.d.
  dose proportionality of exposure: approximately dose‐proportional
[1]; creatinine clearance 50 mL/minute vs 110 mL/minute
  higher Cave with renal impairment: 28%
[1]; population PK
  CL/F in subjects with CD relative to healthy subjects: comparable
  lower clearance in subjects with RA compared with non‐RA subjects: 22% and ~ 20%
[1]; population PK covariate
  higher Cave in women compared with men: 18%
  lower CL/F in women compared with men: 15%
  lower Vc/F in women compared with men: 25%
[1]; renal impairment, sex, bodyweight covariates
  difference in Cave among different covariate groups: < 30%
[1]; same dose
  lower Cave in subjects with CD than in subjects with RA: ~ 20%
[1]; subjects with CD
  Intersubject variability in CL/F: 41%
  Intersubject variability in Vc/F: 29%
[2]; [6]
  Cave, median (5th to 95th percentiles): 6.9 (4.6–14.1) ng/mL
  Cmin, median (5th to 95th percentiles): 1.2 (0.4–6.6) ng/mL
[2]; [7]
  Cave, median (5th to 95th percentiles): 14.9 (7.6–25.2) ng/mL
  Cmin, median (5th to 95th percentiles): 2.6 (0.2–7.5) ng/mL
[2]; [8]
  Cave, median (5th to 95th percentiles): 26.7 (8.5–49.6) ng/mL
  Cmax, median (5th to 95th percentiles): 80.7 (25.3–124) ng/mL
  Cmin, median (5th to 95th percentiles): 4.9 (0.2–25.2) ng/mL
[2]; [9]
  Cave, median (5th to 95th percentiles): 55.1 (29.8–91.8) ng/mL
  Cmin, median (5th to 95th percentiles): 7.8 (1.8–20.7) ng/mL
[2]; [10]
  Cave, median (5th to 95th percentiles): 25.1 (13.6–92.0) ng/mL
  Cmin, median (5th to 95th percentiles): 1.7 (0.3–34.2) ng/mL
[2]; 3 mg
  Cmax: 21.8 ng/mL
[2]; 6 mg
  Cmax: 40.2 ng/mL
[2]; 24 mg
  Cmax: 161 ng/mL
[3]
  bioavailability of ER formulation relative to IR formulation: 74%
[4]
  EC50 for endoscopic remission: 0.027 µg/mL
  EC50 for endoscopic response 50%: 0.026 µg/mL
[5]; 3–48 mg IR or 7.5–45 mg ER, ref 21,23 (data on file at AbbVie)
  dose proportionality of plasma exposures: dose‐proportional
[5]; IR formulation
  functional half‐life: 3 to 4 h
[5]
  increase in bioavailability from the ER formulation after a high‐fat meal: ~ 20%
[5]; more extensive dataset in subjects with RA
  relative bioavailability of ER formulation: 76%
[5]; oral, IR formulation
  time to reach maximum plasma concentration: 1 to 2 h
[5]; phase I study, healthy subjects
  exposure of ER 15 mg and 30 mg q.d. vs IR 6 mg b.i.d. and 12 mg b.i.d.: equivalent Cave and similar Cmax and Cmin

— paper PMC7027977 (Clinical Pharmacology and Therapeutics, 2019)
